Bioassay records (PubChem)
This is a sample that favours compounds with a hit; in the whole collection about 4.8% have one here.
pPAFAH inh: pPAFAH (human) enzyme inhibition; inhibition, % at 3.39 µM; hit rate 1.5% among 330,000; AID 463082; Q13093; recombinant pPAFAH, FP-rhodamine probe fluorescence polarization;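 active = inhibition above the mean inhibition across the screen plus 3 SD, cut at about 25% in these data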;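 also: inhibitors block binding of the rhodamine activity-based probe so polarization drops; 0% = enzyme with DMSO and 100% = wells lacking pPAFAH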
UCH37 inh: blocks the human deubiquitinase UCH37. Q9Y5K5. hit rate 0.33% among 330,000. purified proteasome/UCH37, Ub-AMC cleavage fluorescence. inhibition, % (no concentration beside the values);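 active = mean inhibition over replicate wells above about 20%, limit read from the data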;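 also: 0% = compound-free wells with enzyme and 100% = wells lacking proteasome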
Target sequence (Q9Y5K5 whole entry, looked up): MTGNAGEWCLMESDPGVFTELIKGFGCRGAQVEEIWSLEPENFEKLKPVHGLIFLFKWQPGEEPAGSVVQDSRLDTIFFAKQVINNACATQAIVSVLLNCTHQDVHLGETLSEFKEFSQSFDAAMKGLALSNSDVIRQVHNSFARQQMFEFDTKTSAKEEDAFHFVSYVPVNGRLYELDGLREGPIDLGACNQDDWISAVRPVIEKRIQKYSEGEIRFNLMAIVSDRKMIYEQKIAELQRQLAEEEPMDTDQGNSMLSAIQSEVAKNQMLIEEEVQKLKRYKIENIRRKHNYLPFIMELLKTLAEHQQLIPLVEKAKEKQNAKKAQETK
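Material: Human UCH37 enzyme supplied as purified proteasome complex | Schedule: 30 min compound-proteasome preincubation then 25 min substrate reaction, room temperature | Detection: AMC fluorescence from Ub-AMC cleavage, excitation 355 nm, emission 460 nm | Benchmarks: Wells without proteasome as full block, compound-free enzyme plus substrate as uninhibited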
PAFAH2 inh: inhibitors of human PAFAH2; hit rate 0.99% among 340,000; inhibition, % at 3.39 µM; Q99487; recombinant PAFAH2, FP-rhodamine activity probe, fluorescence polarization; AID 492956;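 active = inhibition above the mean over all tested compounds plus 3 SD, cut at about 30% in these data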;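 also: inhibitors block probe labeling of enzyme so polarization drops; 0% = enzyme with DMSO and 100% = wells lacking PAFAH2 protein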
PAFAH1B2 inh: PAFAH1B2 (human) inhibition. inhibition, % at 3.39 µM. recombinant PAFAH1B2, FP-rhodamine activity probe, fluorescence polarization. AID 492953. hit rate 1.2% among 340,000;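 active = inhibition above the mean of all tested compounds plus 3 SD, cut at about 24% in these data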;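 also: 0% = enzyme with DMSO and 100% = wells lacking PAFAH1B2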
PAFAH1B3 FP inh: blocks human PAF acetylhydrolase 1B catalytic subunit 3; Q15102; recombinant PAFAH1B3, FP-rhodamine probe, fluorescence polarization; inhibition, % at 3.39 µM; hit rate 0.28% among 340,000;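 active = inhibition above the screen-wide average of all tested compounds plus 3 SD, cut at about 25% in these data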;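 also: 0% = enzyme with DMSO only and 100% = wells lacking PAFAH1B3 protein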
GRIN3A LBD mod: modulates the human NR3A ligand-binding domain; hit rate 2.5% among 340,000; AID 1259313; Tm shift relative to glycine control, % at 25 µM; NR3A LBD differential scanning fluorimetry, Tm shift; 0% = protein alone, 100% = glycine-bound protein;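 active = melting temperature shift of at least 10% of the positive control shift, at one fixed dose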
pPAFAH confirm: pPAFAH (human) inhibition, confirmed. AID 463230. hit rate 72% among 2,300. shares compounds with pPAFAH inh. recombinant pPAFAH, FP-Rh probe fluorescence polarization. inhibition, % at 3.39 µM;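 active = mean inhibition of the triplicate above the hit cutoff set for the earlier primary screen, cut at about 25% in these data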;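 also: 0% = enzyme with DMSO and 100% = wells lacking pPAFAH enzyme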
The depositor's hits bear a star.

For COc1ccc(C(=O)CC(=O)C(=O)Nc2ccc([N+](=O)[O-])cc2C)cc1 the results were pPAFAH inh 48*, UCH37 inh 6, PAFAH2 inh -8, PAFAH1B2 inh 6, PAFAH1B3 FP inh 15, GRIN3A LBD mod -2 and pPAFAH confirm 8.
COc1ccc(CCOC(=O)c2ccc(NC(=O)CC#N)cc2)cc1 was read as pPAFAH inh 53*, UCH37 inh -1, PAFAH2 inh -4, PAFAH1B2 inh -3, PAFAH1B3 FP inh -10, GRIN3A LBD mod -1 and pPAFAH confirm 2.
CCn1nc2cc(C(=O)NCCc3cccs3)ccc2c1OC was read as pPAFAH inh 50*, UCH37 inh -43, PAFAH2 inh 6, PAFAH1B2 inh 1, PAFAH1B3 FP inh 6, GRIN3A LBD mod 1 and pPAFAH confirm 2.
Screening O=C(CCC(=O)Nc1ccc(Cl)cc1Cl)NN=Cc1ccc([N+](=O)[O-])o1 returned UCH37 inh 12.
CC(Oc1ccccc1F)C(=O)NNC(=O)CCNC(=O)c1ccccc1Cl (centres undefined) was read as pPAFAH inh 54*, UCH37 inh 4, PAFAH2 inh -1, PAFAH1B2 inh 4, PAFAH1B3 FP inh 3, GRIN3A LBD mod -1 and pPAFAH confirm -1.
For CC1=NN(c2ccccc2)C(=O)/C1=C\N(O)c1ccccc1 the results were pPAFAH inh 1, UCH37 inh 12, PAFAH2 inh 4, PAFAH1B2 inh 0, PAFAH1B3 FP inh 12 and GRIN3A LBD mod 1.
For CN(C(=O)CSc1nc(O)cc(=O)n1C1CCCC1)c1ccccc1 the results were pPAFAH inh 48*, UCH37 inh 5, PAFAH2 inh -9, PAFAH1B2 inh 4, PAFAH1B3 FP inh 8, GRIN3A LBD mod 4 and pPAFAH confirm 8.
Screening COc1ccc(C(=O)ON=C2CCCc3nonc32)cc1 returned UCH37 inh 1.
`O=C(NN=Cc1ccccn1)c1[nH]c2ccc([N+](=O)[O-])cc2c1-c1ccccc1` gave UCH37 inh 7.
Screening Cc1ccc(S(=O)(=O)NN=Cc2cc3c(cc2[N+](=O)[O-])OCO3)cc1 returned UCH37 inh 5.
`O=C1CC(Nc2ccc(N3CCOCC3)cc2)C(=O)N1c1cccc(C(F)(F)F)c1` (centres undefined) gave pPAFAH inh 46*, UCH37 inh 4, PAFAH2 inh 12, PAFAH1B2 inh 3, PAFAH1B3 FP inh 4, GRIN3A LBD mod -3 and pPAFAH confirm 6.
COc1cc(/C=C/C(=O)OCC(=O)NNC(=O)c2cc(Cl)ccc2OC)ccc1O was read as pPAFAH inh 2, UCH37 inh -3, PAFAH2 inh 9, PAFAH1B2 inh 2, PAFAH1B3 FP inh 10 and GRIN3A LBD mod -4.
For CCOC(=O)c1c(-c2ccc(C)c(C)c2)csc1NC(=O)C1CC=CCC1C(=O)O (centres undefined) the results were pPAFAH inh 41*, UCH37 inh 4, PAFAH2 inh 18, PAFAH1B2 inh 2, PAFAH1B3 FP inh -3, GRIN3A LBD mod -5 and pPAFAH confirm 39*.
`COc1ccccc1CNC(=O)COC(=O)c1cc(C)oc1C` gave pPAFAH inh 2, UCH37 inh 1, PAFAH2 inh 7, PAFAH1B2 inh 1, PAFAH1B3 FP inh 7 and GRIN3A LBD mod 0.
Screening O=C(CCCN1C(=O)/C(=C/c2cccs2)SC1=S)Nc1ccc(C(=O)O)cc1 returned pPAFAH inh 4, UCH37 inh 8 and GRIN3A LBD mod -3.
`CCNc1ccc(Br)cc(C(=O)/C=C/c2ccccc2Cl)c1=O` gave pPAFAH inh 46*, UCH37 inh 8, PAFAH2 inh 36*, PAFAH1B2 inh 3, PAFAH1B3 FP inh 9, GRIN3A LBD mod -3 and pPAFAH confirm 28*.
`CCCC(=O)OCCNc1cc(SCc2ccco2)c2nonc2c1[N+](=O)[O-]` gave pPAFAH inh 78*, UCH37 inh 8, PAFAH2 inh 7, PAFAH1B2 inh 4, PAFAH1B3 FP inh 5, GRIN3A LBD mod -1 and pPAFAH confirm 5.
